The values below come from article PMC4387010 (Nuclear medicine and biology, 2014).

For data set [1], the target named is α7-nAChR (Mus musculus, UniProt P49582). The data set can be described thus: Blockade of [^125I]iodo-ASEM binding in CD-1 mouse brain by s.c. blockers. To be noted: for reduction of [^125I]iodo-ASEM accumulation in mouse brain by blocker: CB, Hipp, Ctx, Coll, 180 min, P > 0.05 vs vehicle; for inhibition of [^125I]iodo-ASEM binding by blocker: SSR180711 2 mg/kg s.c., 180 min post-injection. In kind it is in vivo, CD-1 mice.

The conditions of data set [2]: previously studied radioiodinated α7-nAChR radioligand; cited from earlier work.
The target of data set [3] is α7-nAChR (Rattus norvegicus, UniProt Q05941). In kind it is binding.
The target in the next data set is α4β2-nAChR (Homo sapiens, UniProt P17787+P43681). In kind it is binding. To be noted: for α7-nAChR Binding selectivity α7/α4β2: ratio of Ki values.
The nature of data set [4]: Regional brain distribution. It is filed as in vivo, CD-1 mice. To be noted: for Regional brain distribution: i.v., mean ± SD (n=3). A digest of the protocol: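 Male CD-1 mice (25–30 g) got the radioiodinated test compound by lateral tail vein: 3 μCi, specific radioactivity 1600 mCi/μmol, in 0.2 mL saline. Mice were killed by cervical dislocation at various times (three per time point). Brains were dissected on ice, and regions were weighed and γ-counted alongside injectate standards. Uptake was expressed as %ID/g tissue.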

Another data set addresses α3β4-nAChR (Homo sapiens, UniProt P30926+P32297). It is filed as binding.

The term Ki denotes the equilibrium dissociation constant of an inhibitor or competing ligand from its target. Low values mean tighter binding, high ones weaker binding.

Molecules are shown by their SMILES. Where two headings read alike, the source gives them in different places.

α4β2-nAChR, sequence (P17787 26-502): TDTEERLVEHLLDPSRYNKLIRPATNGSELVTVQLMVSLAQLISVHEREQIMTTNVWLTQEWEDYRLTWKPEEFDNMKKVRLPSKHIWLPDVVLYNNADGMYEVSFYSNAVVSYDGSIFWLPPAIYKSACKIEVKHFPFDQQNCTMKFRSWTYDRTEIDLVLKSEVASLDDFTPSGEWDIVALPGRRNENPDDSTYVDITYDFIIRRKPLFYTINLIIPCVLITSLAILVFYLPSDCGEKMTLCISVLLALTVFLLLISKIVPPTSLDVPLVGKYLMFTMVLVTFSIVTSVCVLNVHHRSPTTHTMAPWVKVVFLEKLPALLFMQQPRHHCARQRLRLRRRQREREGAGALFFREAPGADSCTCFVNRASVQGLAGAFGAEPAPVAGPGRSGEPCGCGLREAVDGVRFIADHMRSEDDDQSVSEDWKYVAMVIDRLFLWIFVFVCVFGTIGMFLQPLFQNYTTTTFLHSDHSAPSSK
α4β2-nAChR, sequence (P43681 29-627): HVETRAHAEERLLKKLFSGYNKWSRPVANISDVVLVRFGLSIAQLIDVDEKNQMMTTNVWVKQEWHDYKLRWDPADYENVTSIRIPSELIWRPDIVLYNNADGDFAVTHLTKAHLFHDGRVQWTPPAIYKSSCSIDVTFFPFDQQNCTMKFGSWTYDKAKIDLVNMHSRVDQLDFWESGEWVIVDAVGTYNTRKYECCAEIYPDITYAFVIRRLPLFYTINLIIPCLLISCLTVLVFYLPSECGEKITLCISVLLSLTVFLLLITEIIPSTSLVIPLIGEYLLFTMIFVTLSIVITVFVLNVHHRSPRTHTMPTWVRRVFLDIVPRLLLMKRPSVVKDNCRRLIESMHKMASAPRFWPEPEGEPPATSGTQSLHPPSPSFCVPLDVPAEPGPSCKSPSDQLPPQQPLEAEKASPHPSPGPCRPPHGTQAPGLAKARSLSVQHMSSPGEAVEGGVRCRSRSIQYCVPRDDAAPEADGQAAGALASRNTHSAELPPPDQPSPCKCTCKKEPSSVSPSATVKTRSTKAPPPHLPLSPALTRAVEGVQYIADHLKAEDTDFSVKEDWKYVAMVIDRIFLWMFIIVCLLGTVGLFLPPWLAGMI
α7-nAChR (Mus musculus, UniProt P49582), sequence (P49582 23-502): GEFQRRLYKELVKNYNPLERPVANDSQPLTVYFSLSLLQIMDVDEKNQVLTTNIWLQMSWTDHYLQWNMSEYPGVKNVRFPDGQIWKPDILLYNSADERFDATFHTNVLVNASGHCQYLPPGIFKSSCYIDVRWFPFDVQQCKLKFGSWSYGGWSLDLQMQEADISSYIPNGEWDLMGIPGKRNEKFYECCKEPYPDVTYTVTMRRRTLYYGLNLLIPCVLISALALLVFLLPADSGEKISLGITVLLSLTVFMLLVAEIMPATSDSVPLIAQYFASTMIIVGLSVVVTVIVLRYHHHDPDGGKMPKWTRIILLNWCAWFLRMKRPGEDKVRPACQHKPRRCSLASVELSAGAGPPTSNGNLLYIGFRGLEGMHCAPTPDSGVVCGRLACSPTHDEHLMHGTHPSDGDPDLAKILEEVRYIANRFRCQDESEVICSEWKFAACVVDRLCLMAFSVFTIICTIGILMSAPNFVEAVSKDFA
α3β4-nAChR, sequence (P32297 32-505): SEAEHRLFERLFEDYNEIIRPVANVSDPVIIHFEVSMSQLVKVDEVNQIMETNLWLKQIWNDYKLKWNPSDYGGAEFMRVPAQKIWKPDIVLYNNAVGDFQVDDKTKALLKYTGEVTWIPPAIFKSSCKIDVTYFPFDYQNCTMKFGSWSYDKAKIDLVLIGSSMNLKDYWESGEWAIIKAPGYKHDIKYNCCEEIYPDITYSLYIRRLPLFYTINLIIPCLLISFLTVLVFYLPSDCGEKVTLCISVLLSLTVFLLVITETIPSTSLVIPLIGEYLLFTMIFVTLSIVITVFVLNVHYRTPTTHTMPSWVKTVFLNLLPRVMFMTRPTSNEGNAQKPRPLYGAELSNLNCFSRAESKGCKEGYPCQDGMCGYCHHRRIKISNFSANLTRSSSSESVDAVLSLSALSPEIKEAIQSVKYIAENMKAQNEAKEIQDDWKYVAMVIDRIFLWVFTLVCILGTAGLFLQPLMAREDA
α3β4-nAChR, sequence (P30926 22-498): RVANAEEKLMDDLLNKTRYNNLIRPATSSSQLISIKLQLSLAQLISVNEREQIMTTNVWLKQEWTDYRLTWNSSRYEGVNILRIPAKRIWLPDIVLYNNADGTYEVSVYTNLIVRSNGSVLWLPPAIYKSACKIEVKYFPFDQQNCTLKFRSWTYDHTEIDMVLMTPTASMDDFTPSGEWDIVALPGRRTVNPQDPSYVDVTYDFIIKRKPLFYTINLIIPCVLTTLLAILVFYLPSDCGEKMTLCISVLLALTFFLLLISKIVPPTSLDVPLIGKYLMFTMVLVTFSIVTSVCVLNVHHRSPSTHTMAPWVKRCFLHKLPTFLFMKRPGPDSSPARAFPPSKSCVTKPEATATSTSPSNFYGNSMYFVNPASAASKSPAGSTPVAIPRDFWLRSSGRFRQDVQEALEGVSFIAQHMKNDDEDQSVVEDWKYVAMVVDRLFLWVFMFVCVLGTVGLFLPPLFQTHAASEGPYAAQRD
α7-nAChR (Rattus norvegicus, UniProt Q05941), sequence (Q05941 23-502): as the sequence (P49582 23-502) above, with T402A counted along it

With `O=c1cccc2n1C[C@@H]1CNC[C@H]2C1` [cytisine], the “reduction of [^125I]iodo-ASEM accumulation in mouse brain by blocker” value on α7-nAChR [1] (cytisine 0.5 mg/kg s.c.) is reported as “neither cytisine nor ondansetron reduced”.

In the case of `[125I]c1occc1-c1cnc2c(c1)C[C@@]1(CN3CCC1CC3)O2` [(1S,2R,4S)-5′-(2-[^125I]iodofuran-3-yl)-3′H-4-azaspiro[bicyclo[2.2.2]octane-2,2′-furo[2,3-b]pyridine]], in data set [2], the “colliculus to cerebellum ratio” value is on record as ~ 2.5.

On to `Cc1nccn1CC1CCc2c(c3ccccc3n2C)C1=O` (centres unmarked) [ondansetron], for which the “reduction of [^125I]iodo-ASEM accumulation in mouse brain by blocker” value at α7-nAChR [1] (ondansetron 2 mg/kg s.c.) is reported as “neither cytisine nor ondansetron reduced”.

As for `O=C(Oc1ccc(Br)cc1)N1CCN2CCC1CC2` [SSR180711], the “inhibition of [^125I]iodo-ASEM binding by blocker” value was “the blockade was negligible” at α7-nAChR [1] (cerebellum, P = 0.27); “significantly inhibited” at α7-nAChR [1] (superior and inferior colliculi and hippocampus, P < 0.01).

Compound `O=S1(=O)c2cc(N3CCN4CCC3CC4)ccc2-c2cccc([125I])c21` [[^125I]iodo-ASEM, 3-(1,4-Diazabicyclo[3.2.2]nonan-4-yl)-6-[^125I]iododibenzo[b,d]thiophene 5,5-dioxide] had an inhibition constant Ki at α7-nAChR [3] of 0.0005 µM. Besides, the “α7-nAChR Binding selectivity α7/α4β2” value at α4β2-nAChR is listed as 3,414. Also, the Regional brain distribution came out at 4.25±0.42 %ID/g tissue in data set [4] (Cerebellum, 5 min); 5.20±2.08 %ID/g tissue in data set [4] (Cerebellum, 20 min); 2.56±0.35 %ID/g tissue in data set [4] (Cerebellum, 60 min); 1.41±0.08 %ID/g tissue in data set [4] (Cerebellum, 120 min); 0.76±0.15 %ID/g tissue in data set [4] (Cerebellum, 180 min); 0.38±0.05 %ID/g tissue in data set [4] (Cerebellum, 240 min). For the same compound, the Regional brain distribution was found to be 0.21±0.04 %ID/g tissue in data set [4] (Cerebellum, 360 min); 4.78±0.47 %ID/g tissue in data set [4] (Cortex, 5 min); 6.25±0.28 %ID/g tissue in data set [4] (Cortex, 20 min); 6.50±0.57 %ID/g tissue in data set [4] (Cortex, 60 min); 4.29±0.42 %ID/g tissue in data set [4] (Cortex, 120 min); 2.74±0.55 %ID/g tissue in data set [4] (Cortex, 180 min). Besides, the Regional brain distribution is 1.40±0.06 %ID/g tissue in data set [4] (Cortex, 240 min); 0.72±0.12 %ID/g tissue in data set [4] (Cortex, 360 min); 3.63±0.40 %ID/g tissue in data set [4] (Hippocampus, 5 min); 5.09±0.86 %ID/g tissue in data set [4] (Hippocampus, 20 min); 4.40±0.12 %ID/g tissue in data set [4] (Hippocampus, 60 min); 3.40±2.03 %ID/g tissue in data set [4] (Hippocampus, 120 min). Also, the Regional brain distribution in data set [4] (Hippocampus, 180 min) is given as 2.66±0.58 %ID/g tissue; in data set [4] (Hippocampus, 240 min), 1.70±0.28 %ID/g tissue; in data set [4] (Hippocampus, 360 min) it was 0.97±0.12 %ID/g tissue; in data set [4] (Rest of brain, 5 min) it was 3.89±0.42 %ID/g tissue; in data set [4] (Rest of brain, 20 min), 4.90±0.24 %ID/g tissue; in data set [4] (Rest of brain, 60 min) it was 4.60±0.18 %ID/g tissue. Further, the Regional brain distribution in data set [4] (Rest of brain, 120 min) is on record as 3.24±0.26 %ID/g tissue; in data set [4] (Rest of brain, 180 min), 2.09±0.40 %ID/g tissue; in data set [4] (Rest of brain, 360 min), 0.57±0.05 %ID/g tissue; in data set [4] (Superior & inferior Colliculi, 5 min), 4.09±0.71 %ID/g tissue; in data set [4] (Superior & inferior Colliculi, 20 min), 5.50±0.51 %ID/g tissue; in data set [4] (Superior & inferior Colliculi, 60 min), 5.14±0.20 %ID/g tissue. Moreover, the Regional brain distribution in data set [4] (Superior & inferior Colliculi, 120 min) turned out to be 4.37±0.57 %ID/g tissue; in data set [4] (Superior & inferior Colliculi, 180 min), 3.16±0.75 %ID/g tissue; in data set [4] (Superior & inferior Colliculi, 240 min), 1.50±0.28 %ID/g tissue; in data set [4] (Superior & inferior Colliculi, 360 min), 0.87±0.08 %ID/g tissue. Further, the “colliculus to cerebellum ratio, maximum” value in data set [4] (at 180 min post-injection, CD-1 mice) was 4.2.

Regarding `O=S1(=O)c2cc(N3CCN4CCC3CC4)ccc2-c2cccc(I)c21` [iodo-ASEM], the inhibition constant (Ki) on α7-nAChR [3] (α7 (rat), HEK-293 membranes, [^3H]epibatidine, mean ± SEM (n=3)) came out at 0.0005 ± 0.0002 µM; at α3β4-nAChR (α3β4 (human), HEK-293 membranes, [^3H]epibatidine, mean ± SEM (n=3)) it was 0.045 ± 0.008 µM; on α4β2-nAChR (α4β2 (human), HEK-293 membranes, [^3H]epibatidine, mean ± SEM (n=3)) it was 1.71 ± 0.373 µM. Further, the “α7-nAChR Binding selectivity α7/α3β4” value on α3β4-nAChR (ratio of Ki values) is reported as “α7/α3β4 = 90”. Moreover, the “α7-nAChR Binding selectivity α7/α4β2” value on α4β2-nAChR is “α7/α4β2 = 3,414”.
